# Assay results as given in ChEMBL document CHEMBL1121898, “Potential antiestrogens. Synthesis and evaluation of mammary tumor inhibiting activity of 1,2-dialkyl-1,2-bis(3'-hydroxyphenyl)ethanes” (1981).
# Where “and” joins values, the source holds several entries; their conditions need not be identical. Equal values may be shown once. Calls of active or inactive are those of the source.
# How the values were obtained:
# MCF7 [1] = experiment: (§1) Inhibition of estrogen receptor positive MCF-7 cell proliferation as cell number after 10 days at 10e-7 M; format: functional, Homo sapiens
# Summary of the method: (§2)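 MCF-7 cells were grown in McCoy's 5a medium with fetal bovine serum stripped by DCC (0.5 h, 45 °C). Compounds were dissolved in ethanol (final ≤0.5%) and diluted in complete medium. Cells were seeded at 5×10^4 cells/plate. On day 10, three replicate plates per group were counted by Coulter counter, three counts per plate. Percent T/C = test/control. In a retest, compounds were given at 10^-7 M with 17β-estradiol at 10^-7 or 10^-8 M.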
# Mus musculus = organism: Mus musculus; experiment: Vaginal cornification test in mice at 0 ug; predominant cellular component leucocytes (diestrus); format: functional, organism-based
# Summary of the method: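 Female NMRI mice (~15 g) were ovariectomized; castration was confirmed at 10 days by leucocyte smears. Mice were primed with estradiol 3-benzoate 0.2 μg, and only responders showing estrus were kept. Groups of three received sc test compound in 0.1 mL olive oil daily for 3 days. Saline vaginal smears were taken 6, 24, 30, 48 and 54 h after the last dose and scored by Allen-Doisy.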
# [2] = biological target: T1, Estrogen receptor (Mus musculus) (UniProt O08537+P19785); experiment: Inhibitory activity in mouse uterine weight test at 50 ug; format: functional
# T1 sequence (O08537 whole entry, looked up): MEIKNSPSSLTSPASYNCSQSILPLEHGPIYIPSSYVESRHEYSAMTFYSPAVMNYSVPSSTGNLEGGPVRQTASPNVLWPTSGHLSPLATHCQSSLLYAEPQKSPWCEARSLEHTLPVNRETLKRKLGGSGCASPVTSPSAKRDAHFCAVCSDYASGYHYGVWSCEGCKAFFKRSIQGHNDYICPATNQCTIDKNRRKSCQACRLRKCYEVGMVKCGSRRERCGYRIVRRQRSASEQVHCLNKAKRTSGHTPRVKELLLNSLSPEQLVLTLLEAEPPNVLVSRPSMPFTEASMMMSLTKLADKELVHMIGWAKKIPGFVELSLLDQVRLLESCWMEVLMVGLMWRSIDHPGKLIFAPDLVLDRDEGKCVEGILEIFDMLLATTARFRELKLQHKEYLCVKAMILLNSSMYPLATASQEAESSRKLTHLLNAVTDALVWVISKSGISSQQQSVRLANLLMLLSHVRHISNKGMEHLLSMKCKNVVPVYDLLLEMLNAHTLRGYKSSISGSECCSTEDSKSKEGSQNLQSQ
# T1 sequence (P19785 whole entry, looked up): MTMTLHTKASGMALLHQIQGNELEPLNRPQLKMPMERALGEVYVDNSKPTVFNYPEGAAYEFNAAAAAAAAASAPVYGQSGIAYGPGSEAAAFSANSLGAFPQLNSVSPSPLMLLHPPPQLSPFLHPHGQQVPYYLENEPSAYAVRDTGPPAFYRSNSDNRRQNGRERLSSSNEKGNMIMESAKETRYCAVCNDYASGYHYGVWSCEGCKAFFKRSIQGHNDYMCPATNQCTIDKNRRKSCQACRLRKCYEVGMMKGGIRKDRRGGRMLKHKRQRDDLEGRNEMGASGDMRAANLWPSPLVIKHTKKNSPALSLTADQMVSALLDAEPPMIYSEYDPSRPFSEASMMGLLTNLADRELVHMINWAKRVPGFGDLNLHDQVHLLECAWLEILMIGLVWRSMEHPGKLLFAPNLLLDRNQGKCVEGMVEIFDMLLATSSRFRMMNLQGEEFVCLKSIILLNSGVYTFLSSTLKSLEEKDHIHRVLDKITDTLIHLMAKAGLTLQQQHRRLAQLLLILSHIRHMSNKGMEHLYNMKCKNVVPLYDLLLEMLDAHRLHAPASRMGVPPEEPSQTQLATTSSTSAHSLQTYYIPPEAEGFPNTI
# Summary of the method: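 Antiuterotrophic (Dorfman) assay in immature 20-day-old female NMRI mice, groups of 10. Uterine growth was stimulated with estrone (0.1 μg) and the test compound was given alongside it, sc daily for 3 days in 0.1 mL olive oil. Uteri were taken 24 h after the last dose. Uterine weight is reported as means ± SD and inhibition as % of the estrone-stimulated response.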
# [3] = biological target: T1, Estrogen receptor (Mus musculus); experiment: Estrogenic activity in uterotrophic test in mice at 900 ug; format: functional
# Summary of the method: (§3)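 Immature (20-day-old) female NMRI mice, 14.5 ± 1.2 g, randomized into groups of 10. Given the test compound sc daily for 3 days in 0.1 mL olive oil. Uteri removed 24 h after the last injection; uterine weight taken as the read-out, means ± SD. Dose in μg.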
# MCF7 [4] = experiment: Inhibition of estrogen receptor positive MCF-7 cell proliferation as percent treated/control cell number after 10 days at 10e-7 M; format: functional, Homo sapiens; summary of the method: as §2
# [5] = biological target: T1, Estrogen receptor (Mus musculus); experiment: Estrogenic activity in uterotrophic test in mice at 3 ug; format: functional
# Summary of the method: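 Uterine growth stimulation in immature female NMRI mice, 20 days old (14.5 ± 1.2 g), 10 per group. Test compound in 0.1 mL olive oil was given sc daily for 3 days. Uteri were excised 24 h after the final injection and weighed. Effect is reported as mean ± SD.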
# [6] = biological target: T1, Estrogen receptor (Mus musculus); experiment: Antiestrogenic activity in uterotrophic test in mice at 0 ug; format: functional
# Summary of the method: (§4)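 Immature female NMRI mice, 20 days old (14.5 ± 1.2 g), randomly grouped 10 per group. Each received a daily sc injection for 3 days of 0.1 mL olive oil solution containing test compound, together with estrone to stimulate uterine growth. Uteri were removed 24 h after the last injection and weighed. Results are reported as % inhibition of the estrone-stimulated uterine weight gain, mean ± SD.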
# MCF7 [7] = experiment: Inhibition of estrogen receptor positive MCF-7 cell proliferation as percent treated/control cell number after 10 days at 10e-7 M and 10e-8 M 17-beta-estradiol; format: functional, Homo sapiens; summary of the method: as §2
# MCF7 [8] = experiment: Inhibition of estrogen receptor positive MCF-7 cell proliferation as cell number after 10 days at 10e-8 M; format: functional, Homo sapiens; summary of the method: as §2
# MCF7 [9] = experiment: as §1; format: functional, Homo sapiens; summary of the method: as §2; remark: listed apart in the source
# MCF7 [10] = experiment: Inhibition of estrogen receptor positive MCF-7 cell proliferation as cell number after 10 days at 10e-6 M; format: functional, Homo sapiens; summary of the method: as §2
# MCF7 [11] = experiment: Inhibition of estrogen receptor positive MCF-7 cell proliferation as cell number after 10 days at 10e-7 M and 10e-7 M 17-beta-estradiol; format: functional, Homo sapiens; summary of the method: as §2
# Rattus norvegicus [12] = organism: Rattus norvegicus; experiment: Percent change in DMBA-induced hormone-dependent mammary carcinoma tumor area at 4.5 mg after 28 days; format: functional
# Summary of the method: (§5)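 DMBA-induced, hormone-dependent mammary adenocarcinoma in SD rats. Rats bearing at least one tumor >140 mm² were placed in groups of ten. Compound was given sc as a single dose (mg/kg) daily Monday–Thursday and a double dose on Friday. Tumors were counted at the start and as new tumors; responses were scored as complete remission (not palpable), partial remission (≥50% reduction), no change or progression. Tumor area and body weight were recorded as % change.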
# MCF7 [13] = experiment: Inhibition of estrogen receptor positive MCF-7 cell proliferation as percent treated/control cell number after 10 days at 10e-9 M; format: functional, Homo sapiens; summary of the method: as §2
# MCF7 [14] = experiment: Inhibition of estrogen receptor positive MCF-7 cell proliferation as cell number after 10 days at 10e-7 M and 10e-8 M 17-beta-estradiol; format: functional, Homo sapiens; summary of the method: as §2
# Rattus norvegicus [15] = organism: Rattus norvegicus; experiment: Percent change in body weight DMBA-induced hormone-dependent mammary carcinoma tumors in rats at 9 mg for 7 days; format: functional
# MCF7 [16] = experiment: Inhibition of estrogen receptor positive MCF-7 cell proliferation as percent treated/control cell number after 10 days at 10e-6 M; format: functional, Homo sapiens; summary of the method: as §2
# [17] = biological target: T1, Estrogen receptor (Mus musculus); experiment: Antiestrogenic activity in uterotrophic test in mice at 50 ug; format: functional; summary of the method: as §4
# [18] = system: Estrogen receptor (Bos taurus); experiment: Displacement of [3H]estradiol from calf estrogen receptor
# [19] = biological target: T1, Estrogen receptor (Mus musculus); experiment: Estrogenic activity in uterotrophic test in mice at 90 ug; format: functional; summary of the method: as §3
# MCF7 [20] = experiment: Inhibition of estrogen receptor positive MCF-7 cell proliferation as percent treated/control cell number after 10 days at 10e-7 M with 10e-7 M 17-beta-estradiol; format: functional, Homo sapiens; summary of the method: as §2
# MCF7 [21] = experiment: Inhibition of estrogen receptor positive MCF-7 cell proliferation as cell number after 10 days at 10e-9 M; format: functional, Homo sapiens; summary of the method: as §2
# MCF7 [22] = experiment: Inhibition of estrogen receptor positive MCF-7 cell proliferation as percent treated/control cell number after 10 days at 10e-8 M; format: functional, Homo sapiens; summary of the method: as §2
# [23] = biological target: T1, Estrogen receptor (Mus musculus); experiment: Antiestrogenic activity in uterotrophic test in mice at 500 ug; format: functional; summary of the method: as §4
# Rattus norvegicus [24] = organism: Rattus norvegicus; experiment: Complete remission of DMBA-induced hormone-dependent mammary carcinoma tumors in rats at 1 mg; format: functional
# Summary of the method: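 Female SD rats bearing DMBA-induced, hormone-dependent mammary adenocarcinoma, with at least one tumor >140 mm², were grouped in tens. Dosing was sc per kg body weight: a single dose daily Monday–Thursday and a double dose Friday. Ovariectomy served as the comparison arm. Complete remission was defined as a tumor no longer palpable. Body weight and tumor area changes were also recorded.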
# [25] = biological target: T1, Estrogen receptor (Mus musculus); experiment: Estrogenic activity in uterotrophic test in mice at 800 ug (experiment 2); format: functional; summary of the method: as §3
# Rattus norvegicus [26] = organism: Rattus norvegicus; experiment: Progression of DMBA-induced hormone-dependent mammary carcinoma tumors in rats at 1 mg; format: functional
# Rattus norvegicus [27] = organism: Rattus norvegicus; experiment: Initial tumor number of DMBA-induced hormone-dependent mammary carcinoma in rats at 4 mg; format: functional; summary of the method: as §5
# [28] = biological target: T1, Estrogen receptor (Mus musculus); experiment: Inhibitory activity in mouse uterine weight test at 500 ug (experiment 2); format: functional
# Summary of the method: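 Immature female NMRI mice, 20 days old (14.5 ± 1.2 g), in random groups of 10. They received sc injections daily for 3 days of 0.1 mL olive oil containing test compound, with estrone 0.1 μg given to stimulate uterine growth. Uteri were removed 24 h after the last injection and weighed (mean ± SD). Result is percent inhibition of the estrone-stimulated uterine weight gain.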
# [29] = biological target: T1, Estrogen receptor (Mus musculus); experiment: Antiestrogenic activity in uterotrophic test in mice at 25 ug (experiment 2); format: functional; summary of the method: as §4
# Rattus norvegicus [30] = organism: Rattus norvegicus; experiment: Final number of DMBA-induced hormone-dependent mammary carcinoma tumors in rats at 2 mg; format: functional
# Summary of the method: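 Sprague-Dawley rats carrying DMBA-induced, hormone-dependent mammary adenocarcinoma, at least one tumor >140 mm², were placed in groups of ten. Compounds were given sc, with doses in mg/kg: a single daily dose Monday to Thursday and a double dose on Friday. Ovariectomy served as a comparator group. New tumors arising during the test were counted.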
Ka [18] [M⁻¹],Structure (SMILES),Cell number (MCF7 [1]),Activity (Mus musculus),T/C (MCF7 [4]),T/C (MCF7 [7]) [%],Cell number (MCF7 [8]),Cell number (MCF7 [9]),Cell number (MCF7 [10]),T/C (MCF7 [13]) [%],Cell number (MCF7 [14]),T/C (MCF7 [16]) [%],T/C (MCF7 [20]) [%],Cell number (MCF7 [21]),T/C (MCF7 [22]) [%],other results
9.1e+07,CCCC(c1cccc(O)c1)C(CCC)c1cccc(O)c1 (stereo not given),29700,inactive,66% and 68%,93,34300,4300,23300,71,6100,53,84,30700,78,inhibition [2]: 43%; Effect [3]: 28.7; Effect [5]: 13.6; Effect [6]: 9.9; Cell number (MCF7 [11]): 5600; Change (Rattus norvegicus [12]): 109%; Change (Rattus norvegicus [15]): -2.7%; Effect [17]: 25.9; Effect [19]: 17.6; Effect [23]: 23.9
2e+08,CCC(c1cccc(O)c1)C(CC)c1cccc(O)c1 (stereo in doubt; 20),27700,inactive,70% and 63%,78,27900,4700,11900,73,5100,27,84,32100,64,Tumors (Rattus norvegicus [24]): 21%; Effect [25]: 30.8; Tumors (Rattus norvegicus [26]): 29%; No. of tumors (Rattus norvegicus [27]): 37; inhibition [28]: 40%; Effect [29]: 28.1; No. of tumors (Rattus norvegicus [30]): 23
